Assay [1] has as its target T1, Mitochondrial complex V; ATP synthase (Bos taurus, UniProt P00829+P05630+P05631+P05632). Nature of the assay: Inhibitory activity against bovine mitochondrial F1F0 ATP hydrolase. Type of assay: protein-complex assay.
In assay [2] the target is T1, Mitochondrial complex V; ATP synthase. Put plainly: Inhibitory activity against bovine mitochondrial F1F0-ATP synthase. Type of assay: protein-complex assay. A digest of the protocol: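 Synthase direction read as the rise in A340 in a hexokinase:glucose-6-phosphate dehydrogenase coupled assay.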

The results in this text go back to ChEMBL document CHEMBL1146666, “N-[1-Aryl-2-(1-imidazolo)ethyl]-guanidine derivatives as potent inhibitors of the bovine mitochondrial F1F0 ATP hydrolase” (Bioorg Med Chem Lett, 2004).

Each structure is given as a SMILES string. Some results are limits rather than exact numbers.

T1 sequence (P05632 whole entry): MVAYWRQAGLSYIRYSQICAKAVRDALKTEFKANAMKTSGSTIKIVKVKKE
T1 sequence (P00829 whole entry): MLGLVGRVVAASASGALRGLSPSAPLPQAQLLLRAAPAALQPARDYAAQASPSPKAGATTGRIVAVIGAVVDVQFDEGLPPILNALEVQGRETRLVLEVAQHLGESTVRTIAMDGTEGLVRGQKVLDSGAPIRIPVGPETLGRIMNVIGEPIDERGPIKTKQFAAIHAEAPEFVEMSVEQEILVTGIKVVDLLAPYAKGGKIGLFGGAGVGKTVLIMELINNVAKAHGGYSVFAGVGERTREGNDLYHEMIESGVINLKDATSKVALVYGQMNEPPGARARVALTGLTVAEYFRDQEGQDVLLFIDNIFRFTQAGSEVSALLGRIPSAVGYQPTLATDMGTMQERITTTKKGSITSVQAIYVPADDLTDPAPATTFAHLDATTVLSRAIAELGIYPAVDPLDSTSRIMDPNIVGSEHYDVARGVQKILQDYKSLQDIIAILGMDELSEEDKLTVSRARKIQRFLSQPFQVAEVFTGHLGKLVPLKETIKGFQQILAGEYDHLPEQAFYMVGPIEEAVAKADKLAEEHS
T1 sequence (P05631 whole entry): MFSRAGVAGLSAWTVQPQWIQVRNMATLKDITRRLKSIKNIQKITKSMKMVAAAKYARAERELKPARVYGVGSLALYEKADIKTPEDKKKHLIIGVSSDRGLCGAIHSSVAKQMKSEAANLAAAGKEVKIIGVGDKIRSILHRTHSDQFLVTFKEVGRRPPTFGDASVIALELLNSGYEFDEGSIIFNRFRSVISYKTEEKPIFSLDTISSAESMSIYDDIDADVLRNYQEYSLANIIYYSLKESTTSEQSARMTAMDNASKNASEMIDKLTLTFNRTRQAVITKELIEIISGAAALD
T1 sequence (P05630 whole entry): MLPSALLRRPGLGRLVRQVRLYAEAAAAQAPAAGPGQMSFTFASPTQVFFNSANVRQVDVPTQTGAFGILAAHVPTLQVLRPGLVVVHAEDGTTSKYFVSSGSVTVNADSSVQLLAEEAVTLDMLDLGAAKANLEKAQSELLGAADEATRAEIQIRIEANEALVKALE

Usually IC50 stands for the concentration needed to halve the response being measured. For the compound `Cc1ccc(C(Cn2ccnc2)OC(=S)Nc2ccc(Cl)cc2)c(C)c1` (configuration not stated), the IC50 in assay [1] was 31.4 µM; in assay [2], more than 100 µM. In the same order, the values of `S=C(Nc1ccc(Cl)cc1Cl)OC(Cn1ccnc1)c1ccc(Cl)cc1Cl` (configuration not stated) are 0.03 µM and more than 100 µM.

For `N#CN/C(=N\C(Cn1ccnc1)c1ccc(Cl)cc1Cl)Nc1cccc(Cl)c1Cl` (configuration not stated), the IC50 in assay [1] is 2.49 µM; in assay [2], more than 100 µM. As for `O=C(Nc1ccc(Cl)cc1Cl)OC(Cn1ccnc1)c1ccc(Cl)cc1Cl` (configuration not stated), the IC50 is 6.77 µM in assay [1] and more than 100 µM in assay [2].

As to `N#CN/C(=N/c1ccc(Cl)cc1Cl)NC(Cn1ccnc1)c1ccc(Cl)cc1Cl` (configuration not stated), the 50% inhibitory concentration (IC50) in assay [1] is 0.6 µM; in assay [2], more than 100 µM. For `CCC(=O)C(Nc1ccc(Cl)cc1)NC(Cn1ccnc1)c1ccc(Cl)cc1Cl` (configuration not stated), the 50% inhibitory concentration (IC50) in assay [1] is 2.27 µM; in assay [2] it was more than 100 µM. Take `Cc1ccc(NC(=S)OC(Cn2ccnc2)c2ccc(Cl)cc2Cl)c(C)c1` (configuration not stated): the IC50 in assay [1] was 0.23 µM; in assay [2], more than 100 µM.

Take `O=C(c1ccc(Cl)cc1)C(Nc1ccc(Cl)cc1)NC(Cn1ccnc1)c1ccc(Cl)cc1Cl` (configuration not stated): the half-maximal inhibitory concentration (IC50) was 0.082 µM in assay [1] and more than 100 µM in assay [2].

As for `N#CN/C(=N\C(Cn1ccnc1)c1cc(C(F)(F)F)ccc1C(F)(F)F)Nc1ccc(Cl)cc1Cl` (configuration not stated), the half-maximal inhibitory concentration (IC50) in assay [1] is 0.71 µM; in assay [2], more than 100 µM. For `N#CN/C(=N/c1cccc(Cl)c1)NC(Cn1ccnc1)c1ccc(Cl)cc1Cl` (configuration not stated) the same measures were 9.17 µM and more than 100 µM. `Cc1ccc(NC(=S)OC(Cn2ccnc2)c2ccc(Cl)cc2Cl)cc1` (configuration not stated): the half-inhibitory concentration (IC50) in assay [1] is 0.66 µM; in assay [2] it was more than 100 µM. Consider `N#Cc1ccc(C(=O)C(Nc2ccc(Cl)cc2)NC(Cn2ccnc2)c2ccc(Cl)cc2Cl)cc1` (configuration not stated), for which the concentration for half-maximal inhibition (IC50) in assay [1] was 0.28 µM; in assay [2], more than 100 µM. On to `N#CN/C(=N\C(Cn1ccnc1)c1ccc(Cl)cc1Cl)Nc1ccc(Cl)cc1` (configuration not stated), for which the results for the 50% inhibitory concentration (IC50) in assay [1] and in assay [2] were 8.8 µM and more than 100 µM, respectively. With `S=C(Nc1ccc(Cl)cc1Cl)NC(Cn1ccnc1)c1ccc(Cl)cc1Cl` (configuration not stated), the IC50 is 2.41 µM in assay [1] and more than 100 µM in assay [2].

Take `S=C(Nc1ccccc1)OC(Cn1ccnc1)c1ccc(Cl)cc1Cl` (configuration not stated): the figures for the IC50 in assay [1] and in assay [2] were 3.6 µM and more than 100 µM, respectively. Consider `S=C(Nc1ccc(Cl)cc1)OC(Cn1ccnc1)c1ccc(Cl)cc1Cl` (configuration not stated), for which the concentration for half-maximal inhibition (IC50) in assay [1] was 0.43 µM; in assay [2], more than 100 µM. In the case of `N#CN=C(Nc1ccccc1Cl)NC(Cn1ccnc1)c1ccc(Cl)cc1Cl` (configuration not stated), the 50% inhibitory concentration (IC50) in assay [1] is 2.23 µM; in assay [2] it was more than 100 µM. As for `N#Cc1cccc(C(=O)C(Nc2ccc(Cl)cc2)NC(Cn2ccnc2)c2ccc(Cl)cc2Cl)c1` (stereo in doubt; 19a), the IC50 in assay [1] worked out at 0.033 µM.

For the compound `N#Cc1cccc(C(=O)C(Nc2ccc(Cl)cc2)NC(Cn2ccnc2)c2ccc(Cl)cc2Cl)c1` (stereo in doubt; form 1), the concentration for half-maximal inhibition (IC50) in assay [1] and in assay [2] was more than 100 µM in each case.
